Results as given in ChEMBL document CHEMBL4007460, “17β-Hydroxywithanolides as Sensitizers of Renal Carcinoma Cells to Tumor Necrosis Factor-α Related Apoptosis Inducing Ligand (TRAIL) Mediated Apoptosis: Structure-Activity Relationships” (J Med Chem, 2017).
pIC50: −log10 of the molar value.

System: ACHN
Experiment: Sensitization of TRAIL-induced apoptosis in human ACHN cells assessed as reduction in cell viability preincubated for 2 hrs followed by addition of TRAIL measured after 18 hrs by MTS assay
Type: functional, cell-based
How it was run: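 ACHN cells were seeded at 5000/well and rested overnight at 37 °C, in RPMI with 5% FCS, glutamine, NEAA, pyruvate, HEPES and 2-mercaptoethanol. Compound pretreatment ran 2 h, then TRAIL was added to 50 ng/mL for 18 h at 37 °C. Viability was read by MTS (2 h, A490). IC50 values (cell number reduced 50%) came from dose-response curves; triplicates, at least 3 independent experiments, ± SD.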

**Q.** CC(=O)OC[C@]12CC[C@H]3[C@@H](CC=C4CC=CC(=O)[C@@]43C)[C@]1(O)[C@@H](OC(C)=O)C[C@@]2(O)[C@@](C)(O)[C@H]1CC(CO)=C(C)C(=O)O1 was tested. Which pIC50 did it give?
**A.** < 5.40

**Q.** How did the pIC50 turn out when CC(=O)OC[C@]12CC[C@H]3[C@@H](C[C@@H]4O[C@@]45CC=CC(=O)[C@]35C)[C@]1(O)[C@@H](O)C[C@@]2(O)[C@@](C)(O)[C@H]1CC(C)=C(C)C(=O)O1 was run?
**A.** 5.78

**Q.** How did the pIC50 turn out when CC(=O)OC[C@]12CC[C@H]3[C@@H](CC=C4CC=CC(=O)[C@@]43C)[C@]1(O)[C@@H](OC(C)=O)C[C@@]2(O)[C@@](C)(O)[C@H]1CC(C)=C(CO)C(=O)O1 was run?
**A.** < 5.40

**Q.** How did the pIC50 turn out when CC(=O)OC[C@]12CC[C@H]3[C@@H](C[C@H]4O[C@]45CC=CC(=O)[C@]35C)[C@]1(O)CC[C@@]2(O)[C@@](C)(O)[C@H]1C[C@]2(C)O[C@]2(C)C(=O)O1 was run?
**A.** 5.90

**Q.** How did the pIC50 turn out when CC1=C(C)C(=O)O[C@@H]([C@](C)(O)[C@]2(O)CC[C@@]3(O)[C@@H]4C[C@H]5O[C@]56C(=O)C=CC(=O)[C@]6(C)[C@H]4CC[C@]23C)C1 was run?
**A.** < 5.40

**Q.** How did the pIC50 turn out when CC(=O)OC[C@]12CC[C@H]3[C@@H](CC=C4CC=CC(=O)[C@@]43C)[C@]1(O)[C@@H](OC(C)=O)C[C@@]2(O)[C@@](C)(O)[C@H]1CC(C)=C(CO[C@@H]2O[C@H](CO)[C@@H](O)[C@H](O)[C@H]2O)C(=O)O1 was run?
**A.** < 5.40

**Q.** With CC(=O)OC[C@]12CC[C@H]3[C@@H](C[C@H]4O[C@]45C[C@@H](n4ccnc4)CC(=O)[C@]35C)[C@]1(O)CC[C@@]2(O)[C@@](C)(O)[C@H]1CC(C)=C(C)C(=O)O1 as the compound, how does the pIC50 read?
**A.** 6.79

**Q.** How did the pIC50 turn out when CC(=O)OC[C@]12CC[C@H]3[C@@H](C[C@@H]4O[C@@]45CC=CC(=O)[C@]35C)[C@]1(O)[C@@H](OC(C)=O)C[C@@]2(O)[C@@](C)(O)[C@H]1CC(C)=C(C)C(=O)O1 was run?
**A.** < 5.40

**Q.** CC(=O)OC[C@]12CC[C@H]3[C@@H](CC=C4CC=CC(=O)[C@@]43C)[C@]1(O)[C@@H](O)C[C@@]2(O)[C@@](C)(O)[C@H]1CC(C)=C(C)C(=O)O1 was tested. Which pIC50 did it give?
**A.** < 5.40

**Q.** CC(=O)OC[C@]12CC[C@H]3[C@@H](CC=C4C[C@@H](OS(=O)(=O)O)CC(=O)[C@@]43C)[C@]1(O)CC[C@@]2(O)[C@@](C)(O)[C@H]1CC(C)=C(C)C(=O)O1 was tested. Which pIC50 did it give?
**A.** < 5.40

**Q.** CC(=O)OC[C@]12CC[C@H]3[C@@H](C[C@H]4O[C@]45CC=CC(=O)[C@]35C)[C@]1(O)[C@@H](O)C[C@@]2(O)[C@@](C)(O)[C@H]1CC(C)=C(C)C(=O)O1 was tested. Which pIC50 did it give?
**A.** < 5.40

**Q.** How did the pIC50 turn out when CC1=C(C)C(=O)O[C@@H]([C@](C)(O)[C@]2(O)CC[C@@]3(O)[C@@H]4CC=C5C(=O)C=CC(=O)[C@]5(C)[C@H]4CC[C@]23C)C1 was run?
**A.** 6.77

**Q.** How did the pIC50 turn out when CC(=O)OC[C@]12CC[C@H]3[C@@H](C[C@H]4O[C@]45C[C@@H](N=[N+]=[N-])CC(=O)[C@]35C)[C@]1(O)CC[C@@]2(O)[C@@](C)(O)[C@H]1CC(C)=C(C)C(=O)O1 was run?
**A.** 6.60

**Q.** How did the pIC50 turn out when CC1=C(C)C(=O)O[C@@H]([C@](C)(O)[C@]2(O)CC[C@@]3(O)[C@@H]4C[C@H]5O[C@]56CC=CC(=O)[C@]6(C)[C@H]4CC[C@]23CO)C1 was run?
**A.** 5.71

**Q.** How did the pIC50 turn out when CC1=C(C)C(=O)O[C@@H]([C@](C)(O)[C@]2(O)CC[C@@]3(O)[C@@H]4CC=C5[C@H](O)C=CC(=O)[C@]5(C)[C@H]4CC[C@]23C)C1 was run?
**A.** 6.55

**Q.** With CC(=O)OC[C@]12CC[C@H]3[C@@H](CC=C4CC=CC(=O)[C@@]43C)[C@]1(O)CC[C@@]2(O)[C@@](C)(O)[C@H]1CC(C)=C(C)C(=O)O1 as the compound, how does the pIC50 read?
**A.** 6.25

**Q.** With CC(=O)OC[C@]12CC[C@H]3[C@@H](CC=C4C[C@@H](OS(=O)(=O)O)CC(=O)[C@@]43C)[C@]1(O)[C@@H](OC(C)=O)C[C@@]2(O)[C@@](C)(O)[C@H]1CC(C)=C(C)C(=O)O1 as the compound, how does the pIC50 read?
**A.** < 5.40

**Q.** How did the pIC50 turn out when CC(=O)OC[C@]12CC[C@H]3[C@@H](C[C@H]4O[C@]45CC=CC(=O)[C@]35C)[C@]1(O)[C@@H](OC(C)=O)C[C@@]2(O)[C@@](C)(O)[C@H]1CC(C)=C(C)C(=O)O1 was run?
**A.** < 5.40
